Source: ChEMBL document CHEMBL4041488, “Structural Characterization and Assessment of the Cytotoxicity of 2,3-Dihydro-1H-indene Derivatives and Coumarin Glucosides from the Bark of Streblus indicus” (J Nat Prod, 2016)

Columns and labels:
[1] = tested on: MCF7; assay: Cytotoxicity against human MCF7 cells assessed as reduction in cell viability after 48 hrs by MTT assay; type: functional, cell-based; conditions: MCF7, 48 h
Outline: (§1)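 1 × 10^4 cells per well, pre-incubated 12 h at 37 °C under 5% CO2, then exposed to serial dilutions of compound (paclitaxel as reference) for 48 h. MTT reagent (5 mg/mL) added for a further 4 h, formazan dissolved in DMSO, absorbance read at 570 nm. Three independent experiments, each in triplicate; IC50 from sigmoid curve fitting.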

[2] = tested on: A549; assay: Cytotoxicity against human A549 cells assessed as reduction in cell viability after 48 hrs by MTT assay; type: functional, cell-based; conditions: A549, 48 h; outline: as §1

| SMILES | IC50 [1] [µM] | IC50 [2] [µM] |
| --- | --- | --- |
| COc1cc(O)ccc1C(=O)C[C@H]1c2ccc(O)c(O)c2C[C@@H]1C(C)(C)O | 3.9 | 2.5 |
| COc1cc(C(=O)OC[C@H]2O[C@@H](Oc3ccc4ccc(=O)oc4c3)[C@H](O)[C@@H](O)[C@@H]2O)cc(OC)c1O | > 10 | > 10 |
| COC(=O)C[C@@H]1c2c(-c3ccc(O)cc3OC)cc(O)c(O)c2C[C@H]1C(C)(C)O | 7.2 | 6 |
| COc1cc(C(=O)OC[C@H]2O[C@@H](Oc3cc4oc(=O)ccc4cc3OC)[C@H](O)[C@@H](O)[C@@H]2O)ccc1O[C@@H]1O[C@H](CO)[C@@H](O)[C@H](O)[C@H]1O | > 10 | > 10 |
| COc1cc(O)ccc1C(=O)C[C@@H]1c2ccc(O)c(O)c2C[C@H]1C(C)(C)O | 3.3 | 2.2 |
| COc1cc2ccc(=O)oc2cc1O[C@@H]1O[C@H](COC(=O)c2cc(OC)c(O[C@@H]3O[C@H](CO)[C@@H](O)[C@H](O)[C@H]3O)c(OC)c2)[C@@H](O)[C@H](O)[C@H]1O | > 10 | > 10 |
| COc1cc2ccc(=O)oc2cc1O[C@@H]1O[C@H](COC(=O)CCc2cc(OC)c(O[C@@H]3O[C@H](CO)[C@@H](O)[C@H](O)[C@H]3O)c(OC)c2)[C@@H](O)[C@H](O)[C@H]1O | > 10 | > 10 |
| COC(=O)C[C@@H]1c2c(-c3ccc(O)cc3OC)cc(O)c(O)c2C[C@@H]1C(C)(C)O | 6.7 | 5.6 |
